The source made the active and inactive calls. The calls are words filed in the database; no cut-off is given here.
How the values were obtained:
SNU-398 [1] = test: Induction of apoptosis in human SNU398 cells assessed as caspase activation after 48 hrs by HTS assay; format: functional, cell-based; details: SNU-398, 48 h
Outline: (§1)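 Cell-based caspase-3 activation HTS read with a proprietary fluorescent caspase-3 substrate in T47D, HCT116 and SNU398 cells. Compounds applied for 48 h, highest level 10 µM. EC50 reported as mean ± SEM of three or more experiments.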

HCT-116 [2] = test: Induction of apoptosis in human HCT116 cells assessed as caspase activation after 48 hrs by HTS assay; format: functional, cell-based; details: HCT-116, 48 h; outline: as §1
T47D [3] = test: Induction of apoptosis in human T47D cells assessed as caspase activation after 48 hrs by HTS assay; format: functional, cell-based; outline: as §1
SNU-398 [4] = test: Growth inhibition of human SNU398 cells after 48 hrs; format: functional; details: SNU-398, 48 h
Outline: (§2)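 96-well growth-inhibition (GI50) format, run in parallel in T47D breast, HCT116 colon and SNU398 hepatocellular carcinoma cells.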

HCT-116 [5] = test: Growth inhibition of human HCT116 cells after 48 hrs; format: functional; details: HCT-116, 48 h; outline: as §2
T47D [6] = test: Growth inhibition of human T47D cells after 48 hrs; format: functional; outline: as §2
[7] = Inhibition of tubulin polymerization up to 50 uM
T47D [8] = test: Induction of apoptosis in human T47D cells assessed as accumulation at subG1 phase at 0.05 uM after 24 hrs by flow cytometry analysis; format: functional
Outline: (§3)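 T47D cells treated at 0.05 µM for 24 h or 48 h at 37 °C alongside untreated controls. Cells stained with propidium iodide and analysed by flow cytometry. Percentages in sub-G1, G1, S and G2/M read from DNA-content histograms.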

T47D [9] = test: Induction of apoptosis in human T47D cells assessed as accumulation at G1 phase at 0.05 uM after 48 hrs by flow cytometry analysis; format: functional; outline: as §3
T47D [10] = test: Induction of apoptosis in human T47D cells assessed as accumulation at G1 phase at 0.05 uM after 24 hrs by flow cytometry analysis; format: functional; outline: as §3
T47D [11] = test: Induction of apoptosis in human T47D cells assessed as accumulation at subG1 phase at 0.05 uM after 48 hrs by flow cytometry analysis; format: functional; outline: as §3
[12] = Inhibition of tubulin polymerization
T47D [13] = test: Induction of apoptosis in human T47D cells assessed as accumulation at G2/M phase at 0.05 uM after 48 hrs by flow cytometry analysis; format: functional; outline: as §3
T47D [14] = test: Induction of apoptosis in human T47D cells assessed as accumulation at G2/M phase at 0.05 uM after 24 hrs by flow cytometry analysis; format: functional; outline: as §3
T47D [15] = test: Induction of apoptosis in human T47D cells assessed as accumulation at S phase at 0.05 uM after 24 hrs by flow cytometry analysis; format: functional; outline: as §3
T47D [16] = test: Induction of apoptosis in human T47D cells assessed as accumulation at S phase at 0.05 uM after 48 hrs by flow cytometry analysis; format: functional; outline: as §3

| Compound | EC50 (SNU-398 [1]) [nM] | EC50 (HCT-116 [2]) [nM] | EC50 (T47D [3]) [nM] | also measured |
| --- | --- | --- | --- | --- |
| Cc1ccc(O)cc1Nc1cc(C(F)(F)F)nc(-c2cnccn2)n1 | > 10000 | > 10000 | 190 |  |
| COc1ccc(Cl)c(Nc2cc(C(F)(F)F)nc(-c3ccncc3)n2)c1 |  | 960 | 100 |  |
| COc1ccc(OC)c(Nc2cc(-c3ccccn3)nc(-c3ccccn3)n2)c1 | 160 | 330 | 420 | GI50 (SNU-398 [4]): 410 nM; GI50 (HCT-116 [5]): 130 nM; GI50 (T47D [6]): 240 nM |
| COc1ccc(C)cc1Nc1cc(C(F)(F)F)nc(-c2ccncc2)n1 |  | 160 | 76 |  |
| COc1ccc(N2CCCCC2)c(Nc2cc(C(F)(F)F)nc(-c3cccnc3)n2)c1 | > 10000 | > 10000 | > 10000 |  |
| COc1cc(Nc2cc(C(F)(F)F)nc(-c3cccnc3)n2)cc(OC)c1 | 1400 | 2900 | 82 | GI50 (SNU-398 [4]): 1000 nM; GI50 (HCT-116 [5]): 1300 nM; GI50 (T47D [6]): 61 nM |
| COc1cccc(Nc2cc(C(F)(F)F)nc(-c3ccncc3)n2)c1 | > 10000 | > 10000 | 1300 |  |
| COc1cccc(Nc2cc(C(F)(F)F)nc(-c3cccnc3)n2)c1 | > 10000 | > 10000 | 340 | GI50 (SNU-398 [4]): 6400 nM; Activity [7]: inactive; GI50 (HCT-116 [5]): > 10000 nM; GI50 (T47D [6]): 94 nM |
| COc1ccc(Oc2ccccc2)cc1Nc1cc(C(F)(F)F)nc(-c2cccnc2)n1 | 5000 | 3300 | 1500 |  |
| Oc1cccc(Nc2cc(C(F)(F)F)nc(-c3ccncc3)n2)c1 |  | 3100 | 680 |  |
| COc1ccc(Cl)c(Nc2cc(C)nc(N3CCOCC3)n2)c1 | > 10000 | > 10000 | > 10000 |  |
| COc1ccc(C)c(Nc2cc(C(F)(F)F)nc(-c3ccncc3)n2)c1 |  | 120 | 25 |  |
| FC(F)(F)c1cc(Nc2cccc(Cl)c2)nc(-c2cccnc2)n1 | > 10000 | > 10000 | > 10000 |  |
| COc1ccc(Nc2cc(C(F)(F)F)nc(-c3cccnc3)n2)cc1 | > 10000 | > 10000 | > 10000 |  |
| COc1ccc(Nc2cc(C(F)(F)F)nc(-c3ccncc3)n2)cc1 | > 10000 | > 10000 | > 10000 |  |
| Cc1ccc(O)cc1Nc1cc(C(F)(F)F)nc(-c2cccnc2)n1 | 5500 | > 10000 | 87 |  |
| COc1ccc(Cl)c(Nc2cc(C(F)(F)F)nc(-c3cccnc3)n2)c1 | 820 | 930 | 140 |  |
| COc1ccc(OC)c(Nc2cc(C(F)(F)F)nc(-c3cnccn3)n2)c1 | 280 | 410 | 48 |  |
| COc1ccc(OC)c(Nc2cc(C(F)(F)F)nc(-c3ccccn3)n2)c1 | 110 | 190 | 18 |  |

| Compound | EC50 (SNU-398 [1]) [nM] | EC50 (HCT-116 [2]) [nM] | EC50 (T47D [3]) [nM] | also measured |
| --- | --- | --- | --- | --- |
| COc1cc(Nc2cc(C(F)(F)F)nc(-c3ccncc3)n2)cc(OC)c1 |  | 240 | 34 | GI50 (SNU-398 [4]): 270 nM; GI50 (HCT-116 [5]): 270 nM; GI50 (T47D [6]): 36 nM |
| COc1cc(Nc2cc(C(F)(F)F)nc(-c3cnccn3)n2)cc(OC)c1 | > 10000 | > 10000 | 130 |  |
| FC(F)(F)c1cc(Nc2cccc(-c3ccccc3)c2)nc(-c2cccnc2)n1 | > 10000 | > 10000 | > 10000 |  |
| Cc1ccc(O)cc1Nc1cc(C(F)(F)F)nc(-c2ccncc2)n1 |  | 2000 | 48 |  |
| Oc1ccc(Cl)c(Nc2cc(C(F)(F)F)nc(-c3cccnc3)n2)c1 | > 10000 | > 10000 | 230 |  |
| COc1ccc(OC)c(Nc2cc(C(F)(F)F)nc(-c3cccnc3)n2)c1 | 130 | 170 | 24 | Activity (T47D [8]): 7%; Activity (T47D [9]): 31%; Activity (T47D [10]): 32%; Activity (T47D [11]): 19%; GI50 (SNU-398 [4]): 68 nM; IC50 [12]: 500 nM; Activity (T47D [13]): 43%; Activity (T47D [14]): 53%; Activity (T47D [15]): 6%; GI50 (HCT-116 [5]): 180 nM; Activity (T47D [16]): 7%; GI50 (T47D [6]): 95 nM |
| COc1ccc(OC)c(Nc2nc(-c3ccccn3)ncc2OC)c1 | > 10000 | > 10000 | > 10000 |  |
| COc1ccc(Cl)c(Nc2cc(C(F)(F)F)nc(-c3c(Cl)cncc3Cl)n2)c1 | > 10000 | > 10000 | > 10000 |  |
| COc1cccc(Nc2cc(C(F)(F)F)nc(-c3ccccc3)n2)c1 | > 10000 | > 10000 | > 10000 |  |
| COc1ccc(C)cc1Nc1cc(C(F)(F)F)nc(-c2cccnc2)n1 | 130 | 130 | 96 |  |
| COc1cccc(Nc2cc(C(F)(F)F)nc(C3CCCCN3)n2)c1 (stereo not drawn) | > 10000 | > 10000 | > 10000 |  |
| Oc1ccc(Cl)c(Nc2cc(C(F)(F)F)nc(-c3ccncc3)n2)c1 |  | 1100 | 77 |  |
| Cc1ccc(C)c(Nc2cc(C(F)(F)F)nc(-c3ccncc3)n2)c1 |  | 610 | 120 |  |
| Oc1cccc(Nc2cc(C(F)(F)F)nc(-c3cccnc3)n2)c1 | > 10000 | > 10000 | 970 |  |
| COc1cccc(Nc2cc(C(F)(F)F)nc(-c3ccccn3)n2)c1 | 3700 | 6000 | 360 |  |
| COc1cccc(Nc2nc(-c3ccccn3)ncc2OC)c1 | > 10000 | > 10000 | > 10000 |  |
| COc1ccc(Cl)cc1Nc1cc(C(F)(F)F)nc(-c2cccnc2)n1 | 440 | 610 | 360 |  |
| Oc1ccc(Cl)c(Nc2cc(C(F)(F)F)nc(-c3cnccn3)n2)c1 | > 10000 | > 10000 | 560 |  |
